Reference: ChEMBL document CHEMBL3351553 (J Med Chem, 2014)
≈ marks a conversion by molar mass, not a printed value.

Tested on: not listed separately
Test: Inhibition of Staphylococcus aureus topoisomerase 4 assessed as reduction in decatenation of kDNA at 100 to 500 uM by gel electrophoresis method
Conditions: not given
In short: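 Compounds were in DMSO, with water or DMSO as vehicle controls. Reactions were stopped with STEB plus chloroform:isoamyl alcohol and run on 1% agarose TAE gels stained with ethidium bromide. IC50 was taken from densitometry against reactions with and without enzyme.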
Work on `CC(C)(C)c1ccc([C@H](O)CCCN2CCC(C(O)(c3ccccc3)c3ccccc3)CC2)cc1` [R-TERFENADINE] yielded an IC50 of 110 µM.
In the case of `CC(C)(C)c1ccc([C@@H](O)CCCN2CCC(C(O)(c3ccccc3)c3ccccc3)CC2)cc1`, the IC50 is reported as 100 µM.

Tested on: Staphylococcus aureus
Test: Antimicrobial activity against Staphylococcus aureus UAMS1 incubated for 16 hrs by CLSI based method
Format: functional
Conditions: UAMS1, 16 h
Compound `O=C(O)c1cccc(CN2CCC(C(O)(c3ccccc3)c3ccccc3)CC2)c1` has an MIC greater than 256 µg/mL.
With `COc1ccccc1CN1CCC(C(O)(c2ccccc2)c2ccccc2)CC1` the MIC was 128 µg/mL (≈ 330 µM).
Compound `OC(c1ccccc1)(c1ccccc1)C1CCN(Cc2ccccc2-c2ccccc2)CC1` has an MIC greater than 256 µg/mL.
`OC(c1ccccc1)(c1ccccc1)C1CCN(Cc2cccc(C(F)(F)F)c2)CC1` showed an MIC greater than 256 µg/mL.
`CC(C)(C)c1cccc(CN2CCC(C(O)(c3ccccc3)c3ccccc3)CC2)c1` showed an MIC of 32 µg/mL (≈ 77.4 µM).
In the case of `CC(C)(C)c1ccccc1CCN1CCC(C(O)(c2ccccc2)c2ccccc2)CC1`, the MIC is reported as 16 µg/mL (≈ 37.4 µM).
`CC(C)(C)c1ccc(C(O)CCCN2CCN(C(c3ccccc3)c3ccccc3)CC2)cc1` (stereo not given) [TRENIZINE] showed an MIC greater than 256 µg/mL.
`CC(C)(C)c1ccc(C(O)CCCN2CCC(=C(c3ccccc3)c3ccccc3)CC2)cc1` (stereo not given) showed an MIC greater than 256 µg/mL.
Compound `N#Cc1ccccc1CN1CCC(C(O)(c2ccccc2)c2ccccc2)CC1` has an MIC greater than 256 µg/mL.
Compound `O=C(O)c1ccccc1CN1CCC(C(O)(c2ccccc2)c2ccccc2)CC1` has an MIC greater than 256 µg/mL.
Compound `COc1cccc(CN2CCC(C(O)(c3ccccc3)c3ccccc3)CC2)c1` has an MIC of 128 µg/mL (≈ 330 µM).
`COC(=O)c1cccc(CN2CCC(C(O)(c3ccccc3)c3ccccc3)CC2)c1` gave an MIC greater than 256 µg/mL.
In the case of `OC(c1ccccc1)(c1ccccc1)C1CCN(Cc2ccc(-c3ccco3)cc2)CC1`, the MIC is reported as 32 µg/mL (≈ 75.6 µM).
Compound `CC(C)(C)c1ccc(C(O)CCCN2CCC(C(c3ccccc3)c3ccccc3)CC2)cc1` (stereo not given) has an MIC of 8 µg/mL (≈ 17.6 µM).
Compound `CC(C)c1ccc(CN2CCC(C(O)(c3ccccc3)c3ccccc3)CC2)cc1` has an MIC of 32 µg/mL (≈ 80.1 µM).
`COC(=O)c1ccccc1CN1CCC(C(O)(c2ccccc2)c2ccccc2)CC1` gave an MIC greater than 256 µg/mL.
In the case of `CC(C)(C)c1ccccc1CN1CCC(C(O)(c2ccccc2)c2ccccc2)CC1`, the MIC is reported as greater than 256 µg/mL.
`OC(c1ccccc1)(c1ccccc1)C1CCN(Cc2ccc(F)cc2)CC1` gave an MIC greater than 256 µg/mL.
In the case of `N#Cc1ccc(CN2CCC(C(O)(c3ccccc3)c3ccccc3)CC2)cc1`, the MIC is reported as greater than 256 µg/mL.
`N#Cc1cccc(CN2CCC(C(O)(c3ccccc3)c3ccccc3)CC2)c1` showed an MIC greater than 256 µg/mL.
In the case of `Cc1ccc(CN2CCC(C(O)(c3ccccc3)c3ccccc3)CC2)cc1`, the MIC is reported as 128 µg/mL (≈ 345 µM).
Work on `OC(c1ccccc1)(c1ccccc1)C1CCN(Cc2ccccc2C(F)(F)F)CC1` yielded an MIC greater than 256 µg/mL.
Compound `Oc1cccc(CN2CCC(C(O)(c3ccccc3)c3ccccc3)CC2)c1` has an MIC greater than 256 µg/mL.
With `COc1ccc(CN2CCC(C(O)(c3ccccc3)c3ccccc3)CC2)cc1` the MIC was 128 µg/mL (≈ 330 µM).
`OC(c1ccccc1)(c1ccccc1)C1CCN(Cc2ccc(-n3cccc3)cc2)CC1` gave an MIC of 32 µg/mL (≈ 75.7 µM).
`Cc1ccccc1CN1CCC(C(O)(c2ccccc2)c2ccccc2)CC1` showed an MIC of 128 µg/mL (≈ 345 µM).
Compound `OC(c1ccccc1)(c1ccccc1)C1CCN(Cc2cccc(F)c2)CC1` has an MIC of 128 µg/mL (≈ 341 µM).
With `Oc1ccccc1CN1CCC(C(O)(c2ccccc2)c2ccccc2)CC1` the MIC was 64 µg/mL (≈ 171 µM).
`OC(c1ccccc1)(c1ccccc1)C1CCN(Cc2cccc(-c3ccccc3)c2)CC1` gave an MIC of 64 µg/mL (≈ 148 µM).
Work on `Cc1cccc(CN2CCC(C(O)(c3ccccc3)c3ccccc3)CC2)c1` yielded an MIC of 128 µg/mL (≈ 345 µM).
Compound `OC(c1ccccc1)(c1ccccc1)C1CCN(Cc2ccccc2F)CC1` has an MIC greater than 256 µg/mL.
Compound `O=C(O)c1ccc(CN2CCC(C(O)(c3ccccc3)c3ccccc3)CC2)cc1` has an MIC greater than 256 µg/mL.
With `Oc1ccc(CN2CCC(C(O)(c3ccccc3)c3ccccc3)CC2)cc1` the MIC was 128 µg/mL (≈ 343 µM).
For `OC(c1ccccc1)(c1ccccc1)C1CCN(Cc2ccc(-c3ccoc3)cc2)CC1`, the MIC was 32 µg/mL (≈ 75.6 µM).
In the case of `OC(c1ccccc1)(c1ccccc1)C1CCN(Cc2ccc(-c3cccs3)cc2)CC1`, the MIC is reported as 32 µg/mL (≈ 72.8 µM).
In the case of `OC(c1ccccc1)(c1ccccc1)C1CCN(Cc2ccc(C(F)(F)F)cc2)CC1`, the MIC is reported as greater than 256 µg/mL.
In the case of `COC(=O)c1ccc(CN2CCC(C(O)(c3ccccc3)c3ccccc3)CC2)cc1`, the MIC is reported as greater than 256 µg/mL.
`OC(c1ccccc1)(c1ccccc1)C1CCN(Cc2ccc(-c3ccsc3)cc2)CC1` gave an MIC of 16 µg/mL (≈ 36.4 µM).
